ChEMBL document CHEMBL1833887, “Synthesis and evaluation of 7-substituted 4-aminoquinoline analogues for antimalarial activity” (J Med Chem, 2011)
In brackets after ≈: the same amount, converted by molar mass.

Assays:
Plasmodium falciparum [1] = assay: Ratio of EC50 for chloroquine-resistant Plasmodium falciparum K1 infected in human erythrocytes to EC50 for chloroquine-sensitive Plasmodium falciparum 3D7 infected in human erythrocytes; type: functional
Plasmodium falciparum [2] = assay: Antimalarial activity against chloroquine-sensitive Plasmodium falciparum 3D7 infected in human erythrocytes assessed as reduction in parasitemia after 72 hrs by spectrophotometry; type: functional, organism-based; conditions: 3D7, 72 h
[3] = Ratio of EC50 for human HepG2 cells to EC50 for Plasmodium falciparum 3D7 infected in human erythrocytes
[4] = Permeability of the compound at pH 7.4 after 30 mins by PAMPA; type: ADME; conditions: read-out: permeability
Method in brief: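 PAMPA at pH 7.4. A 10 mM DMSO stock is diluted into system solution buffer; its UV spectrum serves as reference. Membrane painted with GIT lipid, acceptor chamber holds acceptor solution buffer. Sandwich stirred for 30 min, aqueous boundary layer set to 40. Donor and acceptor UV spectra read at 250–500 nm. Permeability coefficient from the AUCs of reference, donor and acceptor. Single experiment in triplicate.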

[5] = Ratio of EC50 for human HepG2 cells to EC50 for Plasmodium falciparum K1 infected in human erythrocytes
HepG2 = assay: Cytotoxicity against human HepG2 cells assessed as intracellular ATP level after 72 hrs by Celltiter-Glo luminescent assay; type: cell-based; conditions: HepG2, 72 h
[6] = Solubility of the compound at pH 7.4 after 18 hrs by UV spectroscopic analysis; type: physicochemical; conditions: buffer
Method in brief: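 Kinetic solubility. A 10 mM stock is diluted 1:100 into PBS pH 7.4 and incubated 18 h at room temperature, then filtered; the filtrate is mixed 1:1 with 1-propanol. UV spectrum (250–500 nm) compared by AUC with a 1-propanol/PBS reference. Single experiment in triplicate.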

[7] = Dissociation constant, pKa of the compound; type: physicochemical
Plasmodium falciparum [8] = assay: Antimalarial activity against chloroquine-resistant Plasmodium falciparum K1 infected in human erythrocytes assessed as reduction in parasitemia after 72 hrs by spectrophotometry; type: functional, organism-based; conditions: K1, 72 h

Row | SMILES | Ratio EC50 (Plasmodium falciparum [1]) | EC50 (Plasmodium falciparum [2]) [nM] | Ratio EC50 [3] | Papp at 0.5 h [4] [×10⁻⁶ cm/s] | Ratio EC50 [5] | EC50 (HepG2) [nM] | solubility at 18 h [6] [µM] | pKa [7] | EC50 (Plasmodium falciparum [8]) [nM]
1 | COc1cccc(CNCCCNc2ccnc3cc(Oc4ccccc4)ccc23)c1O | 122 | 15 | 450 | 317 | 4 | 6800 | 14.5 (≈ 6.23 µg/mL) | 9.28 | 1840
2 | Cc1cc(C)cc(Cc2ccc3c(NCCCNCc4ccco4)ccnc3c2)c1 | 77 | 9 | 712.1 | 23 | 9.2 | 6270 | 4.2 (≈ 1.68 µg/mL) | 9.47 | 678
3 | COc1ccc(Oc2ccc3c(NCCCNCc4cc(F)ccc4OC)ccnc3c2)cc1 | 12.2 | 54 | 129 | 317 | 11 | 7000 | 14.5 (≈ 6.69 µg/mL) | 9.28 | 660
4 | COc1cccc(CNCCCNc2ccnc3cc(Cc4ccc5c(c4)OCO5)ccc23)c1O | 6 | 8 | 135.4 | 237 | 22.7 | 1140 | 32 (≈ 15.1 µg/mL) | 9.47 | 50
5 | c1ccc2c(-c3ccc4c(NCCCNCc5ccc6c(c5)OCO6)ccnc4c3)cccc2c1 | 0.9 | 598 | 11 | 237 | 12.2 | 6570 | 32 (≈ 14.8 µg/mL) | 9.47 | 538
